Experiment [1] in a line: S. cerevisiae growth inhibition in permissive medium (OD615), pilot counter-assay for S. cerevisiae lifespan shortening project, permissive growth control (AID 705;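 active = growth inhibition above 25% in both replicates, a cutoff set 3 SD above the mean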). To be noted: OD615, 24 h, at 10 µM, stronger effect = higher value. An outline of the steps: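 assay system = Saccharomyces cerevisiae strain carrying genetically modified DeaD replicative-lifespan system | medium = SC raffinose/galactose permissive medium | dosing = 10 µM single dose, 0.25% DMSO | schedule = 24 h compound exposure at 30 °C after 4 h pre-growth | measured by = OD at 615 nm | read-out basis = growth inhibition from lowered OD615 after 24 h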

Experiment [2] is described as follows: S. cerevisiae growth inhibition in restrictive medium, OD615, pilot screen, restrictive growth control, yeast lifespan reduction project (AID 706;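 active = growth inhibition above a set limit, 3 SD over mean compound inhibition, in both replicates, cut at about 43% in these data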;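 also: modified DeaD lifespan yeast strain shifted to restrictive glucose medium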). To be noted: OD615, 48 h, at 10 µM, stronger effect = higher value. An outline of the steps:
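Buffer or medium: CSMM-D glucose medium. Material: genetically modified Saccharomyces cerevisiae, DeaD replicative lifespan assay strain. Times: 48 h compound exposure at 30 °C. Measured by: optical density at 615 nm.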

Experiment [3] can be described thus: doxorubicin toxicity protection in MRP-1 cells – H69AR cells, CellTiter-Glo, duplicate, MRP-1 activator project, pilot screen (AID 807;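 active = viability increase at or above a cutoff of the median across tested compounds plus 3 SD, cut at about 8.5% in these data, passing the limit was not always enough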;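 also: compound pretreatment 18-22 h then 72 h combined with doxorubicin; 0% = doxorubicin alone and 100% = vehicle without doxorubicin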). To be noted: H69AR viability with doxorubicin, CellTiter-Glo luminescence; at 10 µM; stronger effect = higher value. (Cellular ATP, detected with luciferase, serves as a proxy for viable cell number.)
Experiment [4] in a line: viability of HCT116 without oncogenic beta-catenin – human colon tumor cells, pilot screen (AID 823;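 active = cell viability at or below a set limit in both duplicate runs, the limit being the all-compound median minus 4 SD, cut at about 23% in these data, passing the limit was not always enough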;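 also: 0% = wells killed by 20 µM Hyamine and 100% = untreated DMSO cell wells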). The following applies: HCT116 beta-catenin knockout viability, CellTiter-Glo, 60 h; at 10 µM; stronger effect = lower value.
Experiment [5] is described as follows: viability of PTEN-null HCT116 cells – cell-based, HCT116 clonal line, CellTiter-Glo, pilot screen (AID 824;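 active = viability at or below 27.92% in each of two runs, the all-compound median minus 4 SD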;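 also: 0% = 20 µM Hyamine control and 100% = vehicle cell control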). The following applies: HCT116 PTEN-deleted viability, 60 h, at 10 µM, stronger effect = lower value.
Experiment [6] can be described thus: RAM pathway blockade in budding yeast – dse1pr::URA3 reporter, 5-FOA selection, pilot screen (AID 869;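 active = inhibition over a set limit, the all-compound mean plus 3 SD, in both replicate runs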;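 also: 0% = DMSO wells with no growth and 100% = 10 µM 1-NA-PP1 with full growth; RAM network block rescues cells from 5-FOA so hits raise OD615 growth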). To be noted: S. cerevisiae dse1pr::URA3 5-FOA growth, OD615, 2 d; at 10 µM; stronger effect = higher value; strain carries analog-sensitive mutant Cbk1 kinase.
Experiment [7] is described as follows: RAM signaling pathway blockade in yeast – S. cerevisiae, Pdr1DBD-CYC8 efflux-inhibited sensitized strain, primary screen (AID 1298).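 Also: 0% = DMSO untreated cells without growth and 100% = 10 µM 1-NA-PP1 full growth; higher means more yeast growth rescued from 5-FOA killing.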 To be noted: S. cerevisiae cbk1-as DSE1-URA3 strain, 5-FOA growth OD615, 2 d; at 50 µM; stronger effect = higher value.

SMILES strings stand for the structures. A number with no mark means an inactive call. Records with an inconclusive call do not appear. Active and inactive are the calls of the source.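 The calls were made as follows, unless noted: active = RAM network inhibition above 8.4% in each of two replicates, 3 SD over the compound average; inconclusive = above 8.4% inhibition in only one replicate; inactive = 8.4% inhibition or less in each replicate.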 Non-standard residues stand in square brackets, D forms with d. Residues, ends and D or L forms follow the SMILES beside them. ξ: configuration not given here. *: point of attachment. Cbz = O=C(OCc1ccccc1)*; ξV = CC(C)C(N)C(=O)O; OtBu = CC(C)(C)O*

One may read the viability as a read-out of living cells in per cent, often relative to untreated cells. Usually inhibition stands for the change of the read-out against control, counted positive when it falls.

On to `CCCc1nc(SCc2ccccn2)c2c(=O)n(C)c(=O)n(C)c2n1`, for which the results for the growth inhibition in experiment [1] and in experiment [2] were -3.14% and -0.14%, respectively. In experiment [3], the viability increase is 1.81%. Besides, the viability in experiment [4] is 83.4%; in experiment [5] it was 85.4%. For the same compound, the inhibition in experiment [6] is 1.61%. Moreover, the RAM network inhibition in experiment [7] is 5.45%.

Regarding `CC1CN(S(=O)(=O)c2ccc(Cl)c(S(=O)(=O)N3CC(C)OC(C)C3)c2)CC(C)O1` (stereo not drawn), the growth inhibition in experiment [1] is -13.5%; in experiment [2] it was -17.1%. In experiment [3], the viability increase is -0.41%. Further, the viability was 89% in experiment [4] and 87.1% in experiment [5]. The inhibition in experiment [6] was 4.11%. Besides, the RAM network inhibition in experiment [7] was 1.17%.

Take `COc1cccc2c(=O)c(C/C=C(/C)Cl)c(C)[nH]c12`: the values for the growth inhibition in experiment [1] and in experiment [2] were -2.8% and 5.71%, respectively. The viability increase in experiment [3] was -2.38%. Moreover, the viability in experiment [4] is 97.5%; in experiment [5], 91.6%. Moreover, in experiment [6], the inhibition is 0.075%. Further, the RAM network inhibition in experiment [7] is -0.16%.

Regarding `CCOC(=O)c1nnn(-c2nonc2N)c1-c1ccccc1`, the growth inhibition is -8.1% in experiment [1] and 7.27% in experiment [2]. Further, the viability increase in experiment [3] is -0.46%. The viability in experiment [4] was 98.7%; in experiment [5], 103%. The inhibition in experiment [6] was 2.83%. The RAM network inhibition in experiment [7] was 5.09%.

Turning to `COc1cccc2c(=O)n(CC(=O)NC3CCCCC3)ccc12`, the values for the growth inhibition in experiment [1] and in experiment [2] were 0.435% and -6.59%, respectively. The viability increase in experiment [3] was -1.27%. The viability was 103% in experiment [4] and 90.3% in experiment [5]. The inhibition in experiment [6] was 1.58%. Moreover, the RAM network inhibition in experiment [7] is 4.45%.

Consider `O=C(Nc1nc2ccccc2n1CCN1CCCC1)c1ccc(Cl)cc1`, for which the growth inhibition in experiment [1] was -9.21%; in experiment [2], -13.3%. The viability increase in experiment [3] is -7.07%. For the same compound, the viability in experiment [4] is 59.9%; in experiment [5], 65.7%. In addition, the inhibition in experiment [6] is -0.07%. For the same compound, the RAM network inhibition in experiment [7] was 4.6%.

On to `O=C(CCS(=O)(=O)c1ccccc1)Nc1nccs1`, for which the growth inhibition was -13.9% in experiment [1] and -10.5% in experiment [2]. Besides, the viability increase in experiment [3] is -8.48%. Further, the viability in experiment [4] is 62.2%; in experiment [5], 72.7%. The inhibition in experiment [6] is 1.48%. In experiment [7], the RAM network inhibition is 5.64%.

For the compound `Cc1ccc(Nc2nc(C3CC3)cs2)cc1`, the growth inhibition in experiment [1] was -8.21%; in experiment [2], -0.01%. Also, the viability increase in experiment [3] was -1.97%. Moreover, the figures for the viability in experiment [4] and in experiment [5] were 92.5% and 90.5%, respectively. In experiment [6], the inhibition is 1.38%. Moreover, the RAM network inhibition in experiment [7] is 2.72%.

With `CN1C(=O)c2cccc(NC(=O)C3CCCCC3)c2C1=O`, the growth inhibition was -7.12% in experiment [1] and 6.03% in experiment [2]. The viability increase in experiment [3] was -1.21%. The viability in experiment [4] is 107%; in experiment [5] it was 93%. Moreover, the inhibition in experiment [6] is 0.445%. The RAM network inhibition in experiment [7] was -0.16%.

Consider `O=C(NC1=NCCS1)C1CC2CCC1C2` (stereo not drawn), for which the values for the growth inhibition in experiment [1] and in experiment [2] were 7.66% and 6.69%, respectively. For the same compound, the viability increase in experiment [3] was -2.34%. Further, the results for the viability in experiment [4] and in experiment [5] were 99.1% and 97.1%, respectively. Also, the inhibition in experiment [6] was 1.96%. The RAM network inhibition in experiment [7] is 3.02%.

With `Cc1ccc(-c2noc(CSc3nnnn3-c3ccccc3)n2)cc1`, the growth inhibition is -16.9% in experiment [1] and 9.4% in experiment [2]. In addition, the viability increase in experiment [3] was 2.8%. Also, the figures for the viability in experiment [4] and in experiment [5] were 88.1% and 97.8%, respectively. Besides, the inhibition in experiment [6] is 1.95%. Moreover, the RAM network inhibition in experiment [7] is 7.44%.

As to `Cc1ccc(CSc2nc3c(c(=O)[nH]c(=O)n3C)n2CCC(C)C)cc1`, the growth inhibition is -2.01% in experiment [1] and -11.3% in experiment [2]. The viability increase in experiment [3] is -7.6%. For the same compound, the viability is 53.1% in experiment [4] and 51.2% in experiment [5]. The inhibition in experiment [6] is 4.83%. Besides, the RAM network inhibition in experiment [7] was 7.58%.

Consider `O=C(Cn1cnc2c(nnn2-c2cccc(Cl)c2)c1=O)N1CCOCC1`, for which the growth inhibition in experiment [1] was -0.49%; in experiment [2] it was -4.46%. For the same compound, the viability increase in experiment [3] is -0.35%. Also, the viability in experiment [4] was 92.5%; in experiment [5] it was 96.4%. Also, the inhibition in experiment [6] was 1.79%. In addition, in experiment [7], the RAM network inhibition was 1.56%.

As for `CCC(SCC(=O)OC)C(=O)Nc1nnc(C(C)C)s1` (stereo not drawn), the growth inhibition was 1.46% in experiment [1] and 8.39% in experiment [2]. Further, the viability increase in experiment [3] is -1.27%. In addition, the viability in experiment [4] was 98.8%; in experiment [5], 98.1%. Besides, the inhibition in experiment [6] is 2.43%. In experiment [7], the RAM network inhibition was 2.05%.

As to `Cn1c(Cn2c(=O)sc3ccccc32)nnc1SCC(=O)NCc1ccccc1Cl`, the growth inhibition in experiment [1] is -7.92%; in experiment [2], -13.9%. Besides, the viability increase in experiment [3] is -1.32%. The viability is 100% in experiment [4] and 103% in experiment [5]. Moreover, in experiment [6], the inhibition was 0.62%. Moreover, the RAM network inhibition in experiment [7] is 3.96%.

Regarding `O=C(O)CCC(=O)N1CCc2cc(S(=O)(=O)N3CCN(c4ccc(F)cc4)CC3)ccc21`, the growth inhibition in experiment [1] was -4.08%; in experiment [2], 6.97%. Also, the viability increase in experiment [3] is -1.31%. The viability in experiment [4] was 97.4%; in experiment [5] it was 99%. Moreover, in experiment [6], the inhibition is 1.94%. In addition, in experiment [7], the RAM network inhibition was 4.17%.

In the case of `CCCCCC(C)n1[nH]c(=O)c2c(C)cc(C)nc21` (stereo not drawn), the growth inhibition in experiment [1] was -6.7%; in experiment [2], 17.6%. The viability increase in experiment [3] was -3.27%. Besides, the viability in experiment [4] was 97.6%; in experiment [5], 96.2%. In addition, in experiment [6], the inhibition is 0.47%. Moreover, in experiment [7], the RAM network inhibition was 0.57%.

For the compound `CC(C)C(NC(=O)OCc1ccccc1)C(=O)NCC(=O)OC(C)(C)C` (stereo not drawn) (Cbz-[ξV]-Gly-OtBu), the growth inhibition is -5.84% in experiment [1] and -2.87% in experiment [2]. Further, in experiment [3], the viability increase was 0.2%. The viability in experiment [4] is 96.6%; in experiment [5], 95.2%. The inhibition in experiment [6] was 1.82%. In addition, the RAM network inhibition in experiment [7] is 3.16%.

For the compound `Cc1ccc(CNC(=O)C2CCCN(c3nc4ccccc4o3)C2)cc1` (stereo not drawn), the growth inhibition in experiment [1] was -20.4%; in experiment [2], -13.5%. In experiment [3], the viability increase was 1.29%. For the same compound, the results for the viability in experiment [4] and in experiment [5] were 101% and 98.9%, respectively. The inhibition in experiment [6] is 0.85%. Besides, the RAM network inhibition in experiment [7] was 5.43%.

On to `CCCCCOC(=O)c1[nH]c2c(c1C)C(=O)CC(c1ccco1)C2` (stereo not drawn), for which the values for the growth inhibition in experiment [1] and in experiment [2] were -15% and -3.28%, respectively. The viability increase in experiment [3] is -5.25%. Further, the figures for the viability in experiment [4] and in experiment [5] were 14.5% (active) and 16.3% (active), respectively. The inhibition in experiment [6] is 0.18%. Moreover, the RAM network inhibition in experiment [7] is -0.31%.

As to `CCCSC1=C(C#N)C(c2ccc(Cl)cc2Cl)CC(=O)N1` (stereo not drawn), the growth inhibition in experiment [1] is 3.83%; in experiment [2], 24%. Besides, in experiment [3], the viability increase was -1.42%. The viability was 83.5% in experiment [4] and 79.4% in experiment [5]. Moreover, the inhibition in experiment [6] is 1.54%. Besides, in experiment [7], the RAM network inhibition is 3.58%.

As for `Cc1cc(C)n2nc(S(=O)(=O)NC3CCCCC3)nc2n1`, the growth inhibition is -7.41% in experiment [1] and -7.9% in experiment [2]. The viability increase in experiment [3] was -0.66%. Further, the viability in experiment [4] was 103%; in experiment [5], 98.5%. For the same compound, the inhibition in experiment [6] was 1.06%. The RAM network inhibition in experiment [7] was -0.89%.

For `COC(=O)C1=C(C)N(C)C(=O)NC1c1ccc(C)cc1` (stereo not drawn), the growth inhibition in experiment [1] is 0.9%; in experiment [2], -13.4%. The viability increase in experiment [3] is 0.2%. The viability in experiment [4] is 105%; in experiment [5], 101%. Also, the inhibition in experiment [6] is 2.69%. Further, in experiment [7], the RAM network inhibition was -0.17%.

Take `O=C(Nc1ccccc1)c1ccc(S(=O)(=O)N2CCCCC2)cc1`: the growth inhibition is 3.41% in experiment [1] and -0.37% in experiment [2]. Further, the viability increase in experiment [3] was 0.95%. In addition, the viability in experiment [4] was 97.8%; in experiment [5], 82.5%. In addition, the inhibition in experiment [6] is 0.395%. Moreover, in experiment [7], the RAM network inhibition is 2.23%.

(Values after PubChem BioAssay.)
